Screens as filed in PubChem.
An excerpt weighted towards active compounds, which were near 2.2% of everything screened.
IEC-6 cytotox: IEC-6 cytotoxicity, counter-screen for KLF5 inhibitors; luminescence viability; inhibition, % at 5 µM; 0.78% of 290,000 active; AID 1825; in the data active = inhibition above about 22%;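 also: 0% = plate median of test compound wells and 100% = cytotoxic reference compound wells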
MT stabilize HCS: microtubule stabilization, imaging screen; HeLa tubulin immunostaining HCS, 24 h; share of cells brighter than vehicle mean+2SD; % tubulin-high responders, % at 10 µM; 0.83% of 200,000 active; AID 2205;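 active = plate Z-score above 3 for both tubulin-high and condensed-nucleus cell shares, with cell loss under 80%, at 10 µM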;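 also: anti alpha tubulin signal scored within the nucleus-defined area of each cell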
BaF3 tox: reduces parental Ba/F3 cell viability, JAK2V617F counter-screen. AID 1486. 1.1% of 220,000 active. inhibition, % at 5.6 µM. CellTiter-Glo ATP luminescence;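 active = inhibition above a per-campaign cutoff, the mean inhibition of all tested compounds plus 3 SD, cut at about 27% in these data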;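 also: 0% = DMSO wells and 100% = JAK Inhibitor I control wells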
Ba/F3 V617F tox: reduce viability of Ba/F3 cells dependent on JAK2V617F; Ba/F3 EpoR-JAK2V617F viability, ATP luminescence; inhibition, % at 5.6 µM; 1.1% of 220,000 active;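 active = inhibition above the campaign mean plus 3 SD over all tested compounds, cut at about 24% in these data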;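 also: cytokine-independent growth of Ba/F3 cells driven by EpoR plus mutant JAK2; 0% = DMSO-treated cells and 100% = JAK inhibitor I control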
bCat nuc transl: beta-catenin nuclear translocation modulation; HeLa beta-catenin nuclear translocation, immunofluorescence imaging; nuclear translocation activity, % at 5 µM; 0.3% of 190,000 active; AID 1665;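 active = nuclear translocation activity above 50% at 5 µM, with a well cell count of 50 or more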;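 also: per-cell ratio of nuclear to cytoplasmic median beta-catenin stain intensity; plate controls were DMSO negative control for no effect and GSK-3 inhibitor IX positive control for full effect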
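System: HeLa cells, endogenous beta-catenin; compound dosing: 5 µM primary single dose, 0.1% DMSO, 0.02–20 µM confirmation series; incubation: 24 h compound exposure at 37°C, 5% CO2; signal: beta-catenin immunofluorescence imaging with DAPI; evaluation: % activation, nuclear-to-cytoplasmic median beta-catenin signal ratio per cell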
APP transl inh: APP translation inhibition; SH-SY5Y APP 5'UTR-luciferase reporter, luminescence; inhibition, % at 2 µM; AID 1285; 0.82% of 190,000 active;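 active = inhibition above a set limit, derived from the sample mean plus 3 SD, cut at about 45% in these data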
An asterisk follows results filed as active; / = no result given.

SMILES	IEC-6 cytotox	MT stabilize HCS	BaF3 tox	Ba/F3 V617F tox	bCat nuc transl	APP transl inh
COc1ccc(C)cc1NC(=O)CNC(C)C(=O)Nc1ccc(C(C)=O)cc1 (stereo not given)	-14.4	/	/	/	/	/
Cc1cccc(OCC(=O)Nc2ccc3c(c2)OCO3)c1C	-0.1	2.9	4.1	3.0	-2.0	-25.6
O=C1CSC(c2cccc([N+](=O)[O-])c2)N1c1c(F)cccc1F (stereo not given)	5.8	10.5*	2.8	-2.7	0.9	-6.0
Clc1ccc(Cn2ncc3c(NCc4ccco4)ncnc32)c(Cl)c1	27.9*	46.0*	14.6	6.1	/	9.0
O=[N+]([O-])c1ccc(N/N=C/c2cccc(O)c2O)cc1	2.1	/	/	/	/	/
Cc1ccccc1OC(C)C(=O)N1CCN(c2ccccn2)CC1 (stereo not given)	-2.3	/	/	/	/	/
COc1ccccc1C(=O)Nc1cccc(NC(=O)c2ccccc2C)c1	-0.4	/	/	/	/	/
CCn1c(/C=C/N(C)c2ccccc2)[n+](CC)c2ccc(Cl)cc21	14.8	2.8	64.9*	87.2*	-0.8	-8.9
CC1=NNC(=O)/C1=C\c1cn(-c2ccccc2)nc1-c1ccc(F)cc1	-2.4	22.1*	7.9	4.0	5.0	9.6
O=C(CN1CCN(c2cccc(Cl)c2)CC1)c1ccc(O)cc1O	-10.5	/	/	/	/	/
Cc1cc(C)c2[nH]c(=O)c(CN(CC3CCCO3)C(=S)Nc3ccccc3)cc2c1 (stereo not given)	-3.5	4.0	4.8	1.8	-1.8	/
CC(OC(=O)CCC(=O)N1CCN(S(=O)(=O)c2ccc3ccccc3c2)CC1)C(=O)NC(N)=O (stereo not given)	-3.9	/	/	/	/	/
O=C(CNC(=O)CNC(=O)c1ccc(Cl)cc1Cl)NCc1cccc(Cl)c1	6.6	/	/	/	/	/
C/C(=N\Nc1ncc(Cl)cc1Cl)c1ccccn1	1.3	5.0	7.0	4.3	-1.4	70.2*
CC(=O)[C@@]1(O)C(C)CC2C3C=C(C)C4=Cc5c(cnn5-c5ccccc5)C[C@]4(C)C3C(O)C[C@@]21C (stereo not given in full)	27.4*	/	-0.1	9.1	-5.4	/
CN1/C(=C\C(=O)COC(=O)Cn2nnc(-c3ccccc3)n2)C(C)(C)c2ccccc21	2.9	3.4	63.0*	62.8*	3.5	14.6
Cc1ccccc1C(=O)Nc1cccc(N)c1	4.3	1.7	4.3	0.4	/	56.0*
Cc1ccc(NC(=O)CN2CCc3ccccc3C2)cc1S(=O)(=O)N(C)C	-6.8	2.9	4.3	0.5	0.7	-11.7
CCOc1ccc(CCNC(=O)Cn2cccc2C(=O)c2ccccc2)cc1OCC	-0.6	4.2	1.8	0.9	-5.1	18.9
CN(C)c1ccc(/C=N/Nc2cccc(C(=O)O)c2)cc1	0.1	/	/	/	/	/
CCOC(=O)c1ccc(CC2S/C(=C(\C#N)C(C)=O)NC2=O)cc1 (stereo not given)	-3.0	1.2	4.5	-1.3	2.4	11.8
COc1ccc(S(=O)(=O)Cc2ccc(C(=O)N3CCN(c4cccc(C)c4)C(C)C3)o2)cc1 (stereo not given)	5.2	24.0*	5.2	-1.2	/	/
O=C(c1ccc2c(c1)OCO2)N1CCCc2ccccc21	6.6	4.9	8.3	7.0	-0.5	-25.7
CN(C(=O)COC(=O)c1ccccc1SCC(=O)N1CCCC1)c1ccccc1	3.6	/	/	/	/	/
CCc1nc(Nc2ccncc2)c2oc3ccccc3c2n1	-0.1	8.2	29.4*	14.6	8.1	-27.1
SMILES	IEC-6 cytotox	MT stabilize HCS	BaF3 tox	Ba/F3 V617F tox	bCat nuc transl	APP transl inh
C/C(=N\NC(=O)c1c[nH]c2ccccc12)c1ccccn1	5.5	2.6	3.6	-2.0	2.0	46.9*
N#CCCN1CCN(C(=S)c2ccc(-c3ccc(Cl)cc3)o2)CC1	-5.4	3.0	93.1*	-2.4	5.0	5.4
CCc1ccccc1NC(=O)C(Cc1ccccc1)c1nn[nH]n1 (stereo not given)	-1.0	/	/	/	/	/
O=[N+]([O-])c1ccc(C[n+]2ccc(Cc3ccccc3)cc2)cc1	-1.2	1.7	37.4*	12.6	0.3	-43.3
O=C(Nc1ccc(F)cc1F)c1cc(-c2ccc3c(c2)OCO3)on1	0.1	/	/	/	/	/
O=C(Nc1ccccc1)C(=O)c1c[nH]c2ccccc12	4.4	/	/	/	/	/
CCc1ccc(NC(=S)NNC(=O)c2ccccc2OC(F)F)cc1	15.2	16.5*	8.9	15.1	12.6	6.5
CN(C)c1nc(N/N=C/c2ccccc2O)nc(Nc2ccc(F)cc2)n1	3.4	1.4	5.2	-1.9	0.9	48.4*
COc1ccccc1OCC(=O)Nc1cccc(N(C)S(C)(=O)=O)c1	-2.4	1.7	1.9	-2.0	-5.1	55.5*
O=C(Nc1ncc(Cc2ccccc2)s1)c1cccs1	3.3	1.6	11.9	1.3	-10.1	-193.6
Cc1ccc(C(=O)N2CCN(C)CC2)cc1[N+](=O)[O-]	-3.1	/	/	/	/	/
COc1ccc(CNC(C)C2COc3ccccc3O2)c(OC)c1 (stereo not given)	3.0	5.4	95.9*	0.8	6.3	7.7
O=C(Nc1cc(Cl)ccn1)C1(c2ccccc2)CC1(Cl)Cl (stereo not given)	3.4	/	1.7	-1.3	-3.8	/
COc1ccc(NS(=O)(=O)c2cc(NC(=O)c3ccco3)ccc2N2CCCC2)cc1	19.4	15.4*	6.5	1.9	2.0	0.8
CC1(C)CC(=O)c2sc(NC(=O)CN3CCCCC3)nc2C1	-0.1	2.0	2.3	-0.2	-5.4	54.1*
CCCc1cc(N2CCCC(C(=O)Nc3c(OC)cccc3OC)C2)n2ncnc2n1 (stereo not given)	4.5	3.1	3.1	-4.5	3.0	50.3*
CCCNc1c(NS(=O)(=O)c2ccc(OC)c(OC)c2)c(=O)oc2ccccc12	4.7	/	/	/	/	/
C=CC[n+]1c(/C=C2\C=Cc3cc(C)ccc3N2CC)ccc2ccccc21	40.8*	12.4	80.4*	100.3*	-1.9	20.3
Cc1ccc[n+](CC(=O)c2ccccc2)c1	-5.3	/	/	/	/	/
Cc1ccc(-n2nc(C)c3c2OC(N)=C(C#N)C3c2ccccc2F)cc1 (stereo not given)	-2.3	1.4	7.5	3.4	1.5	47.2*
COc1cc(C=O)cc(Cl)c1OC(=O)N1CCOCC1	2.4	/	/	/	/	/
CC1=C(C(=O)NC2CC(C)(C)Cc3c2cnn3-c2cccc(F)c2)OCCO1 (stereo not given)	4.7	/	/	/	/	/
COC(=O)c1ccc(NC(=O)c2ccc[n+]([O-])c2)cc1	-1.6	/	/	/	/	/
COc1cc(OC)c2ccc(=O)oc2c1C(CCN1CCN(c2ccccc2)CC1)c1ccc(N(C)C)cc1 (stereo not given)	/	/	/	/	-1.0	/
Cc1ccccc1N1CCN(C2=NC(=O)/C(=C\c3cccs3)S2)CC1	-0.3	9.4*	9.2	1.5	-0.1	-16.2
O=C(CSc1ncn[nH]1)N/N=C/c1ccc(C(F)(F)F)cc1	0.9	/	/	/	/	/
Cc1nc(NC2=NCN(CC3CCCO3)CN2)nc2ccccc12 (stereo not given)	3.2	5.0	34.0*	37.6*	/	3.7
